Screens as filed in PubChem BioAssay.
APJ agonist = APJ receptor agonism; AID 2520; 330,000 tested, 0.11% active; P35414; CHO-K1 APJ PathHunter beta-arrestin, luminescence; 0% DMSO wells, 100% apelin; activation, % at 20 µM;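 active means activation more than six SD over the plate average, tested at 20 µM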;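 further: 0% = DMSO alone and 100% = apelin-13 at 10 nM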
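Material: engineered CHO-K1 APJ arrestin reporter cells; amount: 1000 CHO-K1 reporter cells seeded per well; incubation: compound stimulation 90 min at 25 °C, detection 60 min; signal: luminescent beta-gal fragment complementation, chemiluminescent substrate; read-out basis: APJ agonist activity; controls: DMSO-only wells as negative, 10 nM Apelin-13 as positive control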
EBI2 antag = antagonists of human EBI2 receptor; P32249; EBI2 beta-arrestin recruitment, luminescence, 7a,25-OHC stimulated; inhibition, % at 5 µM; 360,000 tested, 0.81% active; in the data active means inhibition above about 38%;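 further: enzyme fragment complementation signal reports receptor beta-arrestin coupling in cells; 0% = agonist plus DMSO wells and 100% = wells without agonist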
Target sequence (P32249 whole entry, looked up, the tested form may be a part): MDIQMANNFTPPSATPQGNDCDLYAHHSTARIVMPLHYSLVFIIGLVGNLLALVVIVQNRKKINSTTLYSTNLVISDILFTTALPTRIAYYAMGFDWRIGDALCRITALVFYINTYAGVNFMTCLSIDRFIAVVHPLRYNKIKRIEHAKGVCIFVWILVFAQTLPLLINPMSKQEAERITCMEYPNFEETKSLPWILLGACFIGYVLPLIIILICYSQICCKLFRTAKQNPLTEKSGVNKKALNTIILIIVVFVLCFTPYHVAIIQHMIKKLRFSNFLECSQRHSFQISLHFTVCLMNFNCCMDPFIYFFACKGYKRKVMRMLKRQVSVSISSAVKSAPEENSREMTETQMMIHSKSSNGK
CCR6 antagonist = CCR6 (human) receptor antagonism. 340,000 tested, 0.49% active. inhibition, % at 20 µM. P51684. AID 493098. CHO-K1 CCR6 PathHunter beta-arrestin, luminescence, CCL20-stimulated;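 active means compounds whose inhibition of the agonist-driven luminescence signal at 20 µM reaches about 50%, limit read from the data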;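 further: cells stimulated with CCL20 at 14 nM final; plate controls were DMSO with CCL20 for no effect and DMSO without agonist for full effect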
APJ antagonist = antagonists of human APJ apelin receptor; inhibition, % at 20 µM; 330,000 tested, 0.32% active; AID 2521; CHO-K1 APJ beta-arrestin complementation, luminescence; P35414;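 active means inhibition above about 40% at 20 µM, limit read from the data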;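 further: cells challenged with 10 nM apelin-13 agonist together with compound; plate controls were apelin-13 plus DMSO wells for no effect and DMSO wells lacking apelin-13 for full effect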
CXCR6 inh = inhibitors of human CXCR6 receptor; O00574; CHO-K1 PathHunter CXCR6 beta-arrestin, luminescence; inhibition, % at 20 µM; 360,000 tested, 0.36% active; in the data active means inhibition above about 34%, passing the limit was not always enough;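 further: antagonist mode with CXCL16 agonist at 10 nM final; 0% = 10 nM CXCL16 with DMSO and 100% = unstimulated wells without agonist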
Target sequence (O00574 whole entry, looked up): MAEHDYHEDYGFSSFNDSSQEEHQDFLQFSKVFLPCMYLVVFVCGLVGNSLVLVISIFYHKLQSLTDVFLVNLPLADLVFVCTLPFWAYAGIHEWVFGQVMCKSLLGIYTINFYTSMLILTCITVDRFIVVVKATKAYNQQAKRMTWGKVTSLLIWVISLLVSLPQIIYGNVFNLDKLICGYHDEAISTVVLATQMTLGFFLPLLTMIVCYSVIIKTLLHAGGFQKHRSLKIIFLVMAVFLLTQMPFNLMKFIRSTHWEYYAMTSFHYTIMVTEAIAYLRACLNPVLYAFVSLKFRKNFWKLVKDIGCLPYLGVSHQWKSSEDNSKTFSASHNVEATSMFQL
CXCR6 antag conf = confirmation of human CXCR6 receptor antagonists. shares compounds with CXCR6 inh. CHO-K1 CXCR6 PathHunter beta-arrestin, luminescence. 700 tested, 65% active. inhibition, % at 20 µM;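 active means mean inhibition over four retests above 40%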;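 further: receptor stimulated with 10 nM CXCL16 agonist; beta-galactosidase fragment complementation upon beta-arrestin recruitment to receptor; plate controls were CXCL16 plus DMSO for no effect and DMSO without CXCL16 for full effect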
* marks the source's active call; other numbers are inactive results; x = no result given. This is a sample that favours compounds with a hit; in the whole collection about 1.5% have one here.

SMILES	APJ agonist	EBI2 antag	CCR6 antagonist	APJ antagonist	CXCR6 inh	CXCR6 antag conf
COc1ccccc1NC(=O)CCCCCN1C(=O)c2cccc([N+](=O)[O-])c2C1=O	-1.5	3.2	-4.9	-3.5	1.7	x
COc1cc2c(cc1OC)C(c1cccc([N+](=O)[O-])c1)NC(=O)C2 (configuration not stated)	0.4	-2.2	7.3	0.2	7.0	x
O=C1C=CC(=O)N1c1ccc2c(c1)C(NC(=O)C(F)(F)F)c1ccccc1-2 (configuration not stated)	x	15.9	108.4*	x	78.9*	32.5
CNC[C@@H](CC1CCCCC1)NC[C@H](CC(C)C)NCCc1cccc(C(F)(F)F)c1	-8.4	-11.5	40.6	15.5	42.2*	37.2
C[C@H]1CN([C@@H](C)CO)C(=O)CCCn2nncc2CO[C@@H]1CN(C)Cc1ccccc1C(F)(F)F	x	-1.2	x	x	39.3*	1.2
CS(=O)(=O)c1ccc(C(=O)OCc2nnc(-c3ccccc3)o2)cc1[N+](=O)[O-]	x	56.4*	62.3*	x	63.5*	75.8*
O/N=C1/CCCCC1c1ccccn1 (configuration not stated)	6.1	-0.4	15.9	5.8	57.2*	-3.4
COC(=O)CN1C(=O)[C@H]2[C@@H](c3ccc(C)o3)N3C(=O)CN(Cc4ccccn4)C(=O)[C@@]3(C)[C@H]2C1=O	5.2	-4.0	4.0	1.6	104.1*	2.7
O=C(C1CC(=O)N(c2ccc3c(c2)OCCO3)C1)N1CCN(S(=O)(=O)c2cccc(F)c2)CC1 (configuration not stated)	x	8.2	-1.9	x	-7.7	x
O=C1C=CC2(C=C1)O[C@H](Cc1ccccc1)[C@@H](Cc1ccccc1)O2	x	84.6*	93.9*	x	76.2*	70.9*
CCCC/C=C1/CCC(CN(C)C)C1=O (configuration not stated)	x	-1.5	51.8*	x	34.1*	48.2*
COc1cccc(-n2nc(C#N)c(Cl)cc2=O)c1	-3.2	46.6*	36.4	49.5*	49.6*	50.7*
CCOC(=O)c1cc([N+](=O)[O-])c([N+](=O)[O-])cc1NC(C)=O	x	12.5	x	x	67.4*	63.9*
COc1ccc(N2CSC(=S)N(c3ccc(OC)cc3)C2)cc1	x	30.6	x	x	1.0	x
C=CC[C@H](CC(=O)N(CCO)Cc1ccccc1)C(=O)N[C@H](COC(=O)[C@H](CC=C)CC(=O)OC(C)(C)C)Cc1ccccc1	-3.0	8.3	29.3	7.9	42.5*	24.8
Nc1c(C(=O)Nc2ccccc2)sc2nc3c(c(-c4ccco4)c12)CCC3	21.7	20.3	5.8	-19.2	9.5	x
FC(F)Oc1ccccc1/C=N/n1cnc2ccccc21	-3.8	-0.8	-0.1	-2.8	49.9*	8.0
CCOc1ccccc1NC(=O)c1nc(S(=O)(=O)Cc2ccccc2)ncc1Cl	-8.8	46.0*	51.3*	17.7	56.5*	52.6*
O=C(NC1CCCCC1)C(c1ccncc1)n1c(=O)c(-c2cc3ccccc3[nH]2)nc2ccccc21 (configuration not stated)	x	-6.5	x	x	x	x
O=C(Nc1nc(-c2ccccc2)c(-c2ccccc2)o1)c1ccc(F)cc1	-3.5	5.1	x	16.4	41.1*	27.4
Cc1sc(Cc2nc(O)cs2)nc1-c1ccccc1	-9.3	5.1	32.7	44.7*	51.8*	38.4
CN(C)c1cc(Nc2ccc(O)cc2)c([N+](=O)[O-])c2nonc12	-1.4	-2.1	25.9	-11.2	16.4	x
O=C1c2ccccc2C(c2nnnn2-c2ccc3c(c2)OCCO3)N1CCCn1ccnc1 (configuration not stated)	x	-3.0	x	x	-0.2	x
Cc1ccc(C(=O)Nc2cccc(C(=O)N3CCOCC3)c2)cc1Cl	-5.3	2.7	2.4	4.8	3.3	x
CC(C)(C)NC(=O)C1(C)CCC(=O)N1C1CCN(Cc2ccccc2)CC1 (configuration not stated)	x	-5.2	x	x	-0.1	x
SMILES	APJ agonist	EBI2 antag	CCR6 antagonist	APJ antagonist	CXCR6 inh	CXCR6 antag conf
Cc1cccc(C)c1NC(=O)C(c1cc2ccccc2o1)N1CCC(c2ccccc2)CC1 (configuration not stated)	x	15.0	x	x	x	x
CCCNC(=O)c1nnsc1S(=O)c1ccc(Cl)cc1 (configuration not stated)	-6.0	8.3	96.5*	39.8	86.6*	98.6*
NC[C@H](Cc1ccccc1)NCCCCC1CCCCC1	-5.1	-9.4	-0.5	8.3	-5.3	x
CCOC(=O)C1(Cc2ccc(Cl)cc2)CCN(Cc2ccon2)CC1	-0.8	-11.8	3.8	19.3	69.5*	4.7
Cc1[nH]n(-c2ccccc2)c(=S)c1C=NCCCN=Cc1c(C)[nH]n(-c2ccccc2)c1=S	0.3	6.9	74.3*	-29.4	54.2*	74.2*
c1ccc(-c2nccc(-c3ccco3)n2)nc1	-0.8	0.5	0.6	3.2	0.6	x
Cc1ccc(N2CCN(C(C(=O)Nc3c(C)cccc3C)c3ccccc3OC(F)(F)F)CC2)cc1 (configuration not stated)	x	10.5	x	x	x	x
COC(=O)c1ccc(NC(=O)c2nc(S(=O)(=O)Cc3cccc(C)c3)ncc2Cl)cc1	-11.2	46.6*	67.1*	34.2	65.8*	60.5*
Cc1ccc([C@H]2C[C@H](O)[C@@H](n3cc(C4CC4)nn3)CN2Cc2cccs2)cc1	x	-2.2	x	x	3.6	x
Cc1ccc(NC(=O)c2cc(N3C(=O)C=CC3=O)ccc2N2CCOCC2)cc1Cl	x	-3.1	97.1*	x	60.0*	38.3
C/C(=N\NC(=S)NCCc1ccccc1)c1ccc(Cl)cc1Cl	-7.8	12.8	x	33.3	53.8*	54.3*
C=C1C(=O)OC2C1CCC(C)=C1C(=O)C3OC3(C)C12 (configuration not stated)	x	52.2*	47.5	x	47.3*	58.9*
CCc1nc2c(OCCC3CCCCC3)cccn2c1N(C)C(=O)c1cccs1	x	28.6	x	x	47.1*	38.5
O=C(C=P(c1ccccc1)(c1ccccc1)c1ccccc1)c1ccccc1-c1ccccc1C(=O)C=P(c1ccccc1)(c1ccccc1)c1ccccc1	x	3.2	88.4*	x	70.6*	39.0
Cc1ccc(-n2c(SCC(=O)N3CCN(c4ccccn4)CC3)nnc2N2CCCC2)cc1	-2.8	-9.4	18.4	1.0	-8.8	x
O=C(c1ccc(CS(=O)c2ccccc2Cl)o1)N1CCN(C2CCCCC2)CC1 (configuration not stated)	x	2.2	x	x	-6.0	x
COC(=O)CN1C(=O)NC2(CCCc3ccccc32)C1=O (configuration not stated)	-2.6	-6.3	2.5	10.7	-11.5	x
CC(=O)N1CCN(C(=O)COc2ccc(Br)cc2)CC1	-1.8	43.1	-13.6	10.8	-3.0	x
C[C@@H]1CN([C@H](C)CO)C(=O)CCCn2nncc2CO[C@H]1CN(C)S(=O)(=O)c1cccc(F)c1	x	-4.1	x	x	0.5	x
COc1ccc(C(C)=O)cc1Cn1c(C)c(C(=O)NC2CC2)sc1=O	x	-1.5	x	x	-2.3	x
COc1cccc(-c2nc3nc(C)cc(C)n3c2NCc2ccccc2)c1	x	3.2	x	x	1.3	x
C=CC[C@H](CC(=O)N(CCO)Cc1ccccc1)C(=O)NC[C@H](OC(=O)[C@@H](CC=C)CC(=O)OC(C)(C)C)c1ccccc1	-6.7	29.3	29.2	15.6	50.7*	39.6
COc1ccc(Nc2c(-c3ccc(C)cc3)nc3cnccn23)cc1	-1.1	20.6	27.8	-10.8	-10.5	x
Cc1cccc(C(=O)Nc2ccc(C(=O)/C=C/c3cccnc3)cc2)c1	x	33.1	34.4	x	35.6*	43.6*
